Legend:
Canis familiaris [1] = species: Canis familiaris; assay: Time taken for 80% recovery at a dose of 8 microg (3-h infusion period); assay type: functional, organism-based; conditions: Canis lupus familiaris
Procedure, shortened: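 After the infusion ended, the time to 80% recovery of the blockade was recorded as duration of action. The listed dose is the average amount infused per minute over the 3-h period, in µg/(kg min).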

[2] = (§1) Selectivity determined by expression 10[pA2(atria) - pA2 (trachea)] in guinea pig; assay type: functional, Cavia porcellus
Canis familiaris [3] = species: Canis familiaris; assay: Percent inhibition of isoproterenol induced tachycardia at a dose of 8 microg (3-h infusion period); assay type: functional, Canis lupus familiaris
Adrenergic receptor beta [4] = molecular target: T1, Adrenergic receptor beta (Homo sapiens, UniProt P08588+P07550+P13945); assay: In vitro blocking of beta adrenergic receptor in guinea pig trachea; assay type: tissue-based, Cavia porcellus; conditions: target entry is the homologue from another species
Adrenergic receptor beta [5] = molecular target: T1, Adrenergic receptor beta; assay: In Vitro inhibition of the beta adrenergic receptor in guinea pig atria; assay type: tissue-based, Cavia porcellus; conditions: target entry is the homologue from another species
Canis familiaris [6] = species: Canis familiaris; assay: Time taken for 80% recovery at a dose of 3.3 microg (3-h infusion period); assay type: functional, organism-based; conditions: Canis lupus familiaris
[7] = T1/2 in canine blood; assay type: ADME, […], Canis lupus familiaris; conditions: dog
Procedure, shortened: (§2)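 1 mL of solution containing 50 µg of compound was added to 1 mL of dog or human whole blood, or to 1 mL of 33% (w/v) canine liver homogenate. They were assayed by HPLC on a phenyl column with 60% acetonitrile/40% 0.05 M sodium phosphate (pH 6.6) and UV detection. Half-life was read graphically from concentration versus time.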

Canis familiaris [8] = species: Canis familiaris; assay: Percent inhibition of isoproterenol induced tachycardia at a dose of 3.3 microg (3-h infusion period); assay type: functional, Canis lupus familiaris
[9] = t1/2 in canine liver; assay type: ADME, Canis lupus familiaris; conditions: dog
Canis familiaris [10] = species: Canis familiaris; assay: Percent inhibition of isoproterenol induced tachycardia at a dose of 23 microg (3-h infusion period); assay type: functional, Canis lupus familiaris
Canis familiaris [11] = species: Canis familiaris; assay: Time taken for 80% recovery at a dose of 23 microg (3-h infusion period); assay type: functional, organism-based; conditions: Canis lupus familiaris
[12] = Stability at pH 7.4 and 37 degree Celsius (after 18 h); assay type: physicochemical; conditions: buffer
Procedure, shortened: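 Chemical stability was tested in pH 7.4 buffer at 37 °C. The percentage of parent compound remaining after 18 h of incubation was recorded.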

Canis familiaris [13] = species: Canis familiaris; assay: Time taken for 80% recovery at a dose of 20 microg (3-h infusion period); assay type: functional, organism-based; conditions: Canis lupus familiaris
Canis familiaris [14] = species: Canis familiaris; assay: Percent inhibition of isoproterenol induced tachycardia at a dose of 20 microg (3-h infusion period); assay type: functional, Canis lupus familiaris
[15] = Time in which 1/2 of the initial amount disappeared in human blood.; assay type: ADME, organism-based; procedure, shortened: as §2
Canis familiaris [16] = species: Canis familiaris; assay: Time taken for 80% recovery at a dose of 128 microg (3-h infusion period) / 85 kg min (40-min infusion model); assay type: functional, organism-based; conditions: Canis lupus familiaris
Canis familiaris [17] = species: Canis familiaris; assay: Percent inhibition of isoproterenol induced tachycardia at a dose of 128 microg (3-h infusion period) / 85 kg min (40-min infusion model); assay type: functional, Canis lupus familiaris
Canis familiaris [18] = species: Canis familiaris; assay: Time taken for 80% recovery at a dose of 0.59-1.26 microg (3-h infusion period); assay type: functional, organism-based; conditions: Canis lupus familiaris
Canis familiaris [19] = species: Canis familiaris; assay: Percent inhibition of isoproterenol induced tachycardia at a dose of 0.59-1.26 microg (3-h infusion period); assay type: functional, Canis lupus familiaris
Canis familiaris [20] = species: Canis familiaris; assay: Time taken for 80% recovery at a dose of 1.1 microg (3-h infusion period); assay type: functional, organism-based; conditions: Canis lupus familiaris
Adrenergic receptor beta [21] = molecular target: T1, Adrenergic receptor beta; assay: In vitro beta adrenergic receptor blocking in guinea pig trachea; assay type: tissue-based, Cavia porcellus; conditions: target entry is the homologue from another species
Canis familiaris [22] = species: Canis familiaris; assay: Percent inhibition of isoproterenol induced tachycardia at a dose of 1.1 microg (3-h infusion period); assay type: functional, Canis lupus familiaris
[23] = Time in which 1/2 of the initial amount disappeared in human blood; assay type: ADME, organism-based; procedure, shortened: as §2
Canis familiaris [24] = species: Canis familiaris; assay: Percent inhibition of isoproterenol induced tachycardia at a dose of 4 microg (3-h infusion period); assay type: functional, Canis lupus familiaris
Canis familiaris [25] = species: Canis familiaris; assay: Time taken for 80% recovery at a dose of 4 microg (3-h infusion period); assay type: functional, organism-based; conditions: Canis lupus familiaris
Canis familiaris [26] = species: Canis familiaris; assay: Time taken for 80% recovery at a dose of 106 microg (3-h infusion period); assay type: functional, organism-based; conditions: Canis lupus familiaris
[27] = Time in which 1/2 of the initial amount disappeared in canine liver(106); assay type: ADME, […], Canis lupus familiaris; conditions: dog; procedure, shortened: as §2
Canis familiaris [28] = species: Canis familiaris; assay: Percent inhibition of isoproterenol induced tachycardia at a dose of 57/122 microg (3-h infusion period); assay type: functional, Canis lupus familiaris
Canis familiaris [29] = species: Canis familiaris; assay: Time taken for 80% recovery at a dose of 57/122 microg (3-h infusion period); assay type: functional, organism-based; conditions: Canis lupus familiaris
[30] = as §1; assay type: functional, Cavia porcellus; remark: listed apart in the source
Procedure, shortened: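 Selectivity index calculated as 10^[pA2(atria) − pA2(trachea)] from pA2 values measured in isolated guinea pig atria and trachea. A minus sign denotes β2 selectivity.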

Canis familiaris [31] = species: Canis familiaris; assay: Time taken for 80% recovery at a dose of 172 microg (3-h infusion period); assay type: functional, organism-based; conditions: Canis lupus familiaris

Compound	Selectivity [2]	pA2 (Adrenergic receptor beta [4])	pA2 (Adrenergic receptor beta [5])	half-life [7]	half-life [9]	half-life [15]	also measured
CC(C)(CNC(=O)C1CCCCC1)NCC(O)COC(=O)c1ccccc1F (centres undefined)	3	7.2	7.7	–	–	–	Recovery time (Canis familiaris [1]): 12 min; Inhibition (Canis familiaris [3]): 61%
CC(C)C(=O)NCC(C)(C)NCC(O)COC(=O)c1ccccc1F (centres undefined)	–	–	–	20 min	3.5 min	–	Recovery time (Canis familiaris [6]): 22 min; Inhibition (Canis familiaris [8]): 62%
CC(C)(C)NCC(O)COC(=O)c1ccc([N+](=O)[O-])cc1Cl (centres undefined)	1	6.5	6.6	–	–	–	Inhibition (Canis familiaris [10]): 85%; Recovery time (Canis familiaris [11]): > 60 min
CC(C)(C)NCC(O)COC(=O)c1ccccc1F (centres undefined)	-16	8	6.8	30 min	10 min	1.6 min	remaining at 18 h [12]: 98%; Recovery time (Canis familiaris [13]): 17 min; Inhibition (Canis familiaris [14]): 60%
CC(C)NCC(O)COC(=O)c1ccccc1 (centres undefined)	-7	7.2	6.3	6.8 min	8 min	2.3 min	Recovery time (Canis familiaris [16]): 26 min; Inhibition (Canis familiaris [17]): 63%
CC(C)NCC(O)COC(=O)c1ccc(N)cc1 (centres undefined)	1	6.6	6.7	> 180 min	> 180 min	60 min	Recovery time (Canis familiaris [18]): > 60 min; Inhibition (Canis familiaris [19]): 80%
CC(C)(CNC(=O)N1CCOCC1)NCC(O)COC(=O)c1ccccc1F (centres undefined)	2	–	8.5	–	–	–	Recovery time (Canis familiaris [20]): > 60 min; pA2 (Adrenergic receptor beta [21]): 8.2; Inhibition (Canis familiaris [22]): 81%
CC(C)(C)NCC(O)COC(=O)c1ccc(F)cc1 (centres undefined)	-5	8	7.3	16 min	66 min	–	half-life [23]: 11.5 min
CC(C)(C)NCC(O)COC(=O)c1ccc(O)cc1 (centres undefined)	9	6.5	7.4	> 180 min	> 180 min	56 min	Inhibition (Canis familiaris [24]): 71%; Recovery time (Canis familiaris [25]): > 60 min
CC(C)NCC(O)COC(=O)c1ccccc1F (centres undefined)	–	7.1	–	7 min	–	1.7 min	Recovery time (Canis familiaris [26]): 25 min; remaining at 18 h [12]: 83%; half-life [27]: 4 min
CC(C)(CNS(=O)(=O)c1ccccc1)NCC(O)COC(=O)c1ccccc1F.O=C(O)C(=O)O (centres undefined)	1	7.9	7	15 min	–	–	Inhibition (Canis familiaris [28]): 43%; Recovery time (Canis familiaris [29]): 6 min
CCCOc1ccccc1C(=O)OCC(O)CNC(C)C (centres undefined)	–	7.1	6.6	–	–	–	Selectivity [30]: -3.5; Recovery time (Canis familiaris [31]): > 60 min

From ChEMBL document CHEMBL1122794, “[(Arylcarbonyl)oxy]propanolamines. 1. Novel beta-blockers with ultrashort duration of action” (J Med Chem, 1984)
